Test [1] has as its target T1, G-protein coupled receptor 55 (Homo sapiens, UniProt Q9Y2T6). The test can be described thus: Agonist activity at human GPR55 transfected in CHO cells at 10 uM after 90 mins by beta-arrestin translocation assay. In kind it is cell-based. The procedure, abridged:
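CHO cells stably expressing human GPR55 (β-galactosidase fragment complementation) were seeded at 20,000 cells/well in Opti-MEM with 2% FCS for 24 h at 37°C. Compound was diluted in PBS with 10% DMSO and 0.1% BSA, screened at 10 µM and incubated 90 min at 37°C. Galacton-Star/Emerald-II/lysis buffer (1:5:19) was added for 60 min at RT, then luminescence was read. Response is relative to 1 µM LPI (100%).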

The target in test [2] is T1, G-protein coupled receptor 55. Kind of test: Antagonist activity at human GPR55 transfected in CHO cells assessed as inhibition of LPI-induced beta-arrestin recruitment at 10 uM incubated 60 mins prior to LPI addition by beta-arrestin translocation assay. Also on record: scale not given: the % may be the effect or the level left. In kind it is cell-based. The procedure, abridged:
(§1)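 CHO cells stably expressing human GPR55 were seeded at 20,000 cells/well for 24 h at 37°C. Compound in PBS/10% DMSO/0.1% BSA was added 60 min before 1 µM LPI. Galacton-Star/Emerald-II/lysis buffer (pH 8) was applied for 60 min at RT, with luminescence read-out. Screening was at 10 µM (% inhibition). IC50 was measured where inhibition exceeded 60%. Three independent experiments in duplicate.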
(In general: Arrestin recruitment assays detect the binding of arrestin to an activated receptor.)

Test [3] has the same target. The test can be described thus: Antagonist activity at human GPR55 transfected in CHO cells assessed as inhibition of LPI-induced beta-arrestin recruitment incubated 60 mins prior to LPI addition by beta-arrestin translocation assay. The test is classed as cell-based. The procedure, abridged:
as §1

The target of a further test is Cannabinoid receptor 2 (Homo sapiens, UniProt P34972). Kind of test: Displacement of [3H]-CP55,940 from human CB2 receptor transfected in CHOK1 cells. The test is classed as cell-based, CHO-K1. The procedure, abridged:
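CHO cells stably expressing human CB2 supplied the membranes, 1 µg protein per vial. Compounds were screened at 10 µM, and full competition curves were run where inhibition was about 50% or more. Three independent experiments in duplicate.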
(Displacement assays read how much labelled ligand stays bound in the presence of the test substance.)

Another test deals with Cannabinoid receptor 1 (Homo sapiens, UniProt P21554). The test can be described thus: Displacement of [3H]-CP55,940 from human CB1 receptor transfected in CHOK1 cells. The test is classed as cell-based, CHO-K1.
Test [4] has as its target T2, N-arachidonyl glycine receptor (Homo sapiens) (UniProt Q14330).
T2 sequence (whole entry): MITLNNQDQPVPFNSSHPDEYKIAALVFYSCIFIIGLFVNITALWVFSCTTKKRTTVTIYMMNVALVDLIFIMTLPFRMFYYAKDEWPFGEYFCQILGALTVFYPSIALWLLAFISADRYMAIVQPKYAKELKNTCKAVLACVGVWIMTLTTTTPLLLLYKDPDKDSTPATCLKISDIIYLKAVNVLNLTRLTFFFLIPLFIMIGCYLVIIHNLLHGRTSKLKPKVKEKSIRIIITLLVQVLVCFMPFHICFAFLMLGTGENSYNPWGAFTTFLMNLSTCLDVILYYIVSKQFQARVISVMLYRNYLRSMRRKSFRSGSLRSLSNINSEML
Kind of test: Antagonist activity at human GPR18 transfected in CHO cells assessed as delta9-THC-induced beta-arrestin recruitment at 10 uM incubated 60 mins prior to delta9-THC addition by beta-arrestin translocation assay. In kind it is cell-based. More on the design: scale not given: the % may be the effect or the level left. Put shortly:
(§2)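 CHO cells stably expressing human GPR18 were seeded at 20,000 cells/well for 24 h at 37°C. Compound in PBS/10% DMSO/0.1% BSA was added 60 min before the GPR18 agonist 3 at 10 µM. The supplier's detection reagent was used, and luminescence was read after 60 min at RT. Screening was at 10 µM (% inhibition); IC50 from concentration-inhibition curves. Three independent experiments in duplicate.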

Test [5] concerns the target T3, N-arachidonyl glycine receptor (Homo sapiens, UniProt Q14330).
T3 sequence (Q14330 whole entry): T2 sequence (whole entry)
Kind of test: Antagonist activity at human GPR18 transfected in CHO cells assessed as delta9-THC-induced beta-arrestin recruitment incubated 60 mins prior to delta9-THC addition by beta-arrestin translocation assay. The test is classed as cell-based. The procedure, abridged:
as §2

Usually IC50 stands for the concentration that inhibits the measured activity by half. For orientation: Ki means the equilibrium dissociation constant of an inhibitor or competing ligand from its target.

Activity calls are given as the source filed them. The rule behind the calls is not given here.

T1 sequence (Q9Y2T6 whole entry, the tested form may be a part): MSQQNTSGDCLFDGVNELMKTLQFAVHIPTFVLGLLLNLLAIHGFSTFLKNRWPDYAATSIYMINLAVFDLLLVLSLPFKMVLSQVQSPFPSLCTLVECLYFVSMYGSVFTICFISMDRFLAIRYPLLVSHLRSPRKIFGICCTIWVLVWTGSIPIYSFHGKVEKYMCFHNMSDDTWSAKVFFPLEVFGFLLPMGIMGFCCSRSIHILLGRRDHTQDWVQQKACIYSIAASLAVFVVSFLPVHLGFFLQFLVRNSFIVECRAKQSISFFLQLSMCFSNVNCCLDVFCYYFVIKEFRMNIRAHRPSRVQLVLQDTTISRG
Chain of Cannabinoid receptor 1 (P21554 whole entry): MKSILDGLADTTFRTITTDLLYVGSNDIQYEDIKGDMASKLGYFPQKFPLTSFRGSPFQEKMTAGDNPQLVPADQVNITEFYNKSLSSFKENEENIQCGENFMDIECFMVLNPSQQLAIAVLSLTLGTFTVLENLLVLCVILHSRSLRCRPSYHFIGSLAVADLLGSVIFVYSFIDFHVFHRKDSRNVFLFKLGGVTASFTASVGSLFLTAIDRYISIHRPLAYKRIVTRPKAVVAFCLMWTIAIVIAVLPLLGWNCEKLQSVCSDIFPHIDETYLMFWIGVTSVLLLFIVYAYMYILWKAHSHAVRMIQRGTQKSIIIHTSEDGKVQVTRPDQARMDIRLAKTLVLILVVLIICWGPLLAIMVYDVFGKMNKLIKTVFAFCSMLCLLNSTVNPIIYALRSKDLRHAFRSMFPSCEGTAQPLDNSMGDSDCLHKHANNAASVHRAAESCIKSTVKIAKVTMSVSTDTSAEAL
Chain of Cannabinoid receptor 2 (P34972 whole entry): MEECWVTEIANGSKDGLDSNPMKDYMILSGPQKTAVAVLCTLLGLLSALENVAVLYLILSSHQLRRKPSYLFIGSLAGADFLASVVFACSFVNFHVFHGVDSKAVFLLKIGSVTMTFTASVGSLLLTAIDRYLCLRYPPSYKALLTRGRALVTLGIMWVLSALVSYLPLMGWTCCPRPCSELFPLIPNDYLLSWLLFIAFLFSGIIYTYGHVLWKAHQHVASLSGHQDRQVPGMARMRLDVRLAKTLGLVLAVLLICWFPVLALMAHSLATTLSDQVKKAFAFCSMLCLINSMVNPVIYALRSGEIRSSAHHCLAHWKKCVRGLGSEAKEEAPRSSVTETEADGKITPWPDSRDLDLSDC

As to `Cc1cc2cc(Cl)cc(Br)c2oc1=O`, in test [1], the outcome was inactive. Besides, the Activity in test [2] is 45%. In addition, the 50% inhibitory concentration (IC50) in test [3] was over 10 µM.

Consider `O=c1oc2ccc3ccccc3c2cc1Cc1ccccc1`, for which the outcome in test [1] was inactive. The IC50 in test [3] was 2.81 µM.

As to `COc1ccc2oc(=O)c(C)cc2c1`, the result in test [1] was inactive. Besides, in test [2], the Activity is 13%. In addition, in test [3], the half-inhibitory concentration (IC50) was over 10 µM.

With `COc1ccccc1Cc1cc2c(C)c(OC)c(C)c(C)c2oc1=O`, the result in test [1] was inactive. The inhibitory constant (Ki) was 0.338 µM at Cannabinoid receptor 2 and 3.66 µM at Cannabinoid receptor 1. Also, the Activity in test [4] worked out at 27%. The IC50 in test [5] is over 10 µM; in test [3] it was 0.981 µM.

With `COc1cccc2oc(=O)c(Cc3ccccc3)cc12`, in test [1], the outcome was inactive. In addition, in test [2], the Activity came to 43%. In addition, the concentration for half-maximal inhibition (IC50) in test [3] is over 10 µM.

As to `COc1ccc2cc(C)c(=O)oc2c1`, the result in test [1] was inactive. Also, in test [2], the Activity came to 25%. Also, the IC50 in test [3] is over 10 µM.

For `CCCCCc1cc(O)c2cc(Cc3ccccc3O)c(=O)oc2c1`, the result in test [1] was inactive. In addition, the Activity in test [2] was 37%. Besides, the IC50 in test [3] is over 10 µM.

Regarding `CCCCCCC(C)(C)c1cc(OC)c2cc(Cc3ccccc3OC)c(=O)oc2c1`, in test [1], the outcome was inactive. Moreover, the Activity in test [4] came out at 26%; in test [2] it was 25%. In addition, the half-maximal inhibitory concentration (IC50) in test [5] and in test [3] was over 10 µM in each case.

`Cc1cc2c(ccc3ccccc32)oc1=O`: the result in test [1] was inactive. The Activity in test [2] is 28%. Moreover, the IC50 in test [3] is over 10 µM.

For the molecule `O=c1oc2ccc(I)cc2cc1Cc1ccccc1`, the outcome in test [1] was inactive. Moreover, the Activity in test [2] stood at 46%. Further, the half-maximal inhibitory concentration (IC50) in test [3] is over 10 µM.

Turning to `CCCCCc1cc(O)c2cc(Cc3cccc(Cl)c3)c(=O)oc2c1`, in test [1], the result was inactive. For the same molecule, the Activity in test [2] turned out to be 30%. For the same molecule, the IC50 in test [3] was over 10 µM.

In the case of `CCCCCc1cc(OC)c2cc(Cc3ccccc3)c(=O)oc2c1`, in test [1], the outcome was inactive. Moreover, the Activity in test [2] worked out at 36%. In addition, in test [3], the concentration for half-maximal inhibition (IC50) was over 10 µM.

Consider `CCCCCCC(C)(C)c1cc(OC)c2cc(Cc3ccccc3)c(=O)oc2c1`, for which the outcome in test [1] was inactive. Moreover, the Activity came to 31% in test [4] and 51% in test [2]. For the same molecule, the 50% inhibitory concentration (IC50) in test [5] was over 10 µM; in test [3], 10 µM.

As to `CCCCC1(c2cc(OC)c3cc(Cc4ccccc4OC)c(=O)oc3c2)CCCC1`, the result in test [1] was inactive. For the same molecule, the Activity in test [4] amounted to 25%; in test [2], 30%. Further, the IC50 in test [5] and in test [3] was over 10 µM in each case.

Consider `COc1cccc2cc(Cc3ccccc3)c(=O)oc12`, for which the result in test [1] was inactive. For the same molecule, the Activity in test [2] stood at 5%. In addition, the IC50 in test [3] is over 10 µM.

On to `COc1cccc(Cc2cc3c(OC)cc(CO)cc3oc2=O)c1`, for which, in test [1], the outcome was inactive. The Activity in test [2] turned out to be 13%. Moreover, the 50% inhibitory concentration (IC50) in test [3] is over 10 µM.

For `CCCCCc1cc(OC)c2cc(Cc3cccc(C)c3)c(=O)oc2c1`, the result in test [1] was inactive. In test [2], the Activity worked out at 27%. In test [3], the half-maximal inhibitory concentration (IC50) was over 10 µM.

Regarding `COc1cccc(Cc2cc3c(OC)cccc3oc2=O)c1`, the outcome in test [1] was inactive. The Activity in test [2] is 54%. Also, in test [3], the IC50 was 10 µM.

Consider `COc1cccc2cc(C)c(=O)oc12`, for which, in test [1], the outcome was inactive. For the same molecule, the Activity in test [2] amounted to 7%. The IC50 in test [3] is over 10 µM.

Regarding `CCCCCc1cc(O)c2cc(Cc3ccccc3Cl)c(=O)oc2c1`, in test [1], the result was inactive. Besides, the Activity in test [4] and in test [2] was 0% each time. Further, the IC50 in test [5] and in test [3] was over 10 µM throughout.

On to `Cc1ccc(Cc2cc3c(O)cc(C)cc3oc2=O)cc1`, for which the result in test [1] was inactive. Besides, in test [2], the Activity worked out at 42%. Moreover, the IC50 in test [3] is over 10 µM.

`Cc1cc2cc(I)ccc2oc1=O`: the result in test [1] was inactive. In addition, in test [2], the Activity worked out at 40%. In addition, in test [3], the IC50 was over 10 µM.

As to `O=c1oc2ccccc2cc1Cc1ccccc1`, in test [1], the result was inactive. Moreover, the Activity in test [2] turned out to be 28%. In test [3], the IC50 is over 10 µM.

With `O=c1oc2cccc(O)c2cc1Cc1ccccc1`, the outcome in test [1] was inactive. The Activity in test [2] was 6%. In addition, the IC50 in test [3] was over 10 µM.

As for `COc1ccc2cc(Cc3ccccc3)c(=O)oc2c1`, the result in test [1] was inactive. Further, the Activity in test [2] was 53%. Also, the IC50 in test [3] was found to be 10 µM.

Turning to `CCCCCc1cc(OC)c2cc(Cc3ccccc3Cl)c(=O)oc2c1`, the outcome in test [1] was inactive. Moreover, in test [4], the Activity worked out at 25%. The IC50 in test [5] was over 10 µM; in test [3], 9 µM.

`COc1cc(Br)cc2cc(C)c(=O)oc12`: the outcome in test [1] was inactive. Further, in test [2], the Activity is 16%. Moreover, the IC50 in test [3] is over 10 µM.

As to `COc1cccc(Cc2cc3c(OC)cc(CBr)cc3oc2=O)c1`, the result in test [1] was inactive. Besides, in test [2], the Activity was 18%. The IC50 in test [3] is over 10 µM.

With `CCCCCc1cc(O)c2cc(Cc3cccc(C)c3)c(=O)oc2c1`, in test [1], the outcome was inactive. The Activity in test [2] stood at 19%. Also, the 50% inhibitory concentration (IC50) in test [3] is over 10 µM.

`COc1c(C)c(C)c2oc(=O)c(Cc3ccccc3C)cc2c1C`: in test [1], the result was inactive. Further, the Ki at Cannabinoid receptor 2 stood at 0.66 µM; at Cannabinoid receptor 1, 7.86 µM. The Activity in test [4] turned out to be 33%. In addition, the results for the concentration for half-maximal inhibition (IC50) in test [5] and in test [3] were over 10 µM and 7.69 µM, respectively.

For the molecule `CCCCCc1cc(O)c2cc(Cc3ccccc3C)c(=O)oc2c1`, the outcome in test [1] was inactive. Further, the Activity in test [4] is 10%; in test [2] it was 19%. Also, the IC50 in test [5] and in test [3] was over 10 µM each time.

For `CCCCCCC(C)(C)c1ccc([C@@H]2C[C@H](O)CC[C@H]2CCCO)c(O)c1` [CP-55940], in test [5], the IC50 was determined as 5.99 µM.

For `CCCCCc1cc(OC)c2cc(Cc3cccc(Cl)c3)c(=O)oc2c1`, the result in test [1] was inactive. The Activity in test [2] is 36%. Further, the concentration for half-maximal inhibition (IC50) in test [3] is over 10 µM.

Consider `CCCCCc1cc(OC)c2cc(Cc3cc(C)c(OC)c(C)c3)c(=O)oc2c1`, for which the result in test [1] was inactive. The Activity in test [2] was 44%. The IC50 in test [3] was over 10 µM.

As for `CCCCCc1cc(OC)c2cc(Cc3ccc(F)cc3)c(=O)oc2c1`, the outcome in test [1] was inactive. Further, the Activity in test [2] worked out at 57%. In addition, the IC50 in test [3] came out at 10 µM.

As to `Cc1cc(O)c2cc(Cc3ccccc3C)c(=O)oc2c1`, the result in test [1] was inactive. For the same molecule, the Activity in test [2] came to 45%. In test [3], the IC50 was over 10 µM.

As for `COc1ccc2oc(=O)c(Cc3ccccc3)cc2c1`, in test [1], the result was inactive. In addition, in test [2], the Activity is 54%. In test [3], the IC50 was found to be 10 µM.

As for `CCCCCc1cc(O)c2cc(Cc3ccccc3)c(=O)oc2c1`, in test [1], the outcome was inactive. Besides, in test [2], the Activity is 0%. Further, in test [3], the concentration for half-maximal inhibition (IC50) was over 10 µM.

`COc1ccc(Br)c2oc(=O)c(Cc3ccccc3)cc12`: the result in test [1] was inactive. The Activity in test [2] was 2%. In addition, the 50% inhibitory concentration (IC50) in test [3] was over 10 µM.

Values taken from ChEMBL document CHEMBL2384924, “Antagonists for the orphan G-protein-coupled receptor GPR55 based on a coumarin scaffold” (J Med Chem, 2013).
